These results are taken from ChEMBL document CHEMBL2151034, “Synthesis, biological evaluation and molecular docking studies of 3-(triazolyl)-coumarin derivatives: effect on inducible nitric oxide synthase” (Eur J Med Chem, 2012).

The test system of series [1] is Neutrophil. As to the kind of experiment: Antiinflammatory activity in Wistar rat neutrophils assessed as inhibition of LPS-stimulated PGE2 production at 100 uM after 18 hrs by ELISA. The class given is functional, cell-based. Summed up: (§1)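 Glycogen-elicited peritoneal neutrophils from male Wistar rats, 1 × 10⁶ cells, 18 h at 37 °C in 5% CO2 with or without E. coli LPS (serotype 026:B6). Compounds given at the same time, dissolved in HBSS; HBSS-treated cells serve as control. Nitrite measured by Griess reaction (absorbance at 550 nm, 10 min). PGE2 measured by ELISA in supernatant stored frozen at −80 °C. Mean ± s.e.m. of 4 independent assays.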
For orientation: In an ELISA, binding on a coated surface is turned into a signal by an enzyme label.

A short description of series [2]: Induction of PGE2 production in Wistar rat neutrophils at 100 uM after 18 hrs by ELISA. The class given is cell-based. The conditions noted are these: neutrophil. In outline:
(§2)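 Rat peritoneal neutrophils elicited by intraperitoneal oyster glycogen, 1 × 10⁶ cells, incubated 18 h at 37 °C in 5% CO2 in medium alone (basal) or with LPS, with compounds in HBSS added at the same time. Supernatant frozen at −80 °C. TNF-α and PGE2 quantified by ELISA in pg/ml. Compared against HBSS-treated cells. Mean ± s.e.m. of 4 independent assays.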

The test system of series [3] is Neutrophil. In words: Antiinflammatory activity in Wistar rat neutrophils assessed as reduction of LPS-stimulated TNFalpha production at 100 uM after 18 hrs by ELISA. The class given is functional, cell-based. In outline:
as §2

For series [4], the system named is Neutrophil. In words: Antiinflammatory activity in Wistar rat neutrophils assessed as reduction of TNFalpha production at 100 uM after 18 hrs by ELISA. The class given is functional, cell-based. Summed up:
as §2

Series [5] has as its system Neutrophil. In words: Antiinflammatory activity in Wistar rat neutrophils assessed as inhibition of LPS-stimulated PGE2 production at 1000 uM after 18 hrs by ELISA. The class given is functional, cell-based. In outline: as §1
Series [6] has as its system Neutrophil. As to the kind of experiment: Antiinflammatory activity in Wistar rat neutrophils assessed as inhibition of LPS-stimulated TNFalpha production at 1000 uM after 18 hrs by ELISA. The class given is functional, cell-based. Summed up:
as §2

For series [7], the system named is Neutrophil. In words: Antiinflammatory activity in Wistar rat neutrophils assessed as inhibition of LPS-stimulated NO production at 10 to 100 uM after 18 hrs by Griess method. The class given is functional, cell-based. In outline: as §1
In general terms: The Griess reaction detects nitrite, a stable product of nitric oxide.

Series [8] is described as follows: Induction of apoptosis in Wistar rat neutrophils. The class given is cell-based. To be noted: neutrophil.
Series [9] can be described thus: Induction of necrosis in Wistar rat neutrophils. The class given is cell-based. To be noted: neutrophil.
Series [10] has as its target Nitric oxide synthase, inducible (Rattus norvegicus) (UniProt Q06518). As to the kind of experiment: Inhibition of iNOS activity in LPS-stimulated Wistar rat neutrophils at 100 uM after 18 hrs by enzymatic assay. In outline: (§3)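 Neutrophils treated 18 h with LPS and compound, then homogenized in cold 50 mM Tris-HCl pH 7.4 with 1 mM PMSF and 1 mM L-citrulline. Homogenates incubated 30 min at 37 °C with 1 mM NADPH. Activity expressed as pmol L-citrulline/min/mg protein, with protein by Bradford. Calcium-independent (iNOS) activity defined by omitting CaCl2 and adding 1 mM EGTA; 1 mM L-NAME used as control. Mean ± s.e.m., n = 4.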

For series [11] the target is unchanged. As to the kind of experiment: Inhibition of iNOS in LPS-stimulated Wistar rat neutrophils assessed as decrease in total NOS activity at 100 uM after 18 hrs by enzymatic assay. Summed up:
as §3

Series [12] relates to Neutrophil. In words: Inhibition of LPS-induced iNOS expression in Wistar rat neutrophils assessed as reduction of NO production after 18 hrs by Western blot analysis. The class given is functional, cell-based. In outline:
(§4)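 Glycogen-elicited Wistar rat neutrophils, 1 × 10⁶ cells, incubated 18 h with LPS plus compound or control. Protein: homogenate in 50 mM Tris pH 7.4 with PMSF, 50 µg run on 7% SDS-PAGE, blocked with casein, mouse monoclonal anti-iNOS at 500 ng/mL, HRP chemiluminescence, densitometry normalized to β-actin. mRNA: real-time PCR against GAPDH, quantified by the Liu and Saint method. Mean ± s.e.m. of 4 independent assays.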
A general note: A western blot detects proteins with antibodies after separation by electrophoresis.

Series [13] relates to Neutrophil. As to the kind of experiment: Inhibition of iNOS expression in Wistar rat neutrophils assessed as reduction of NO production after 18 hrs by Western blot analysis. The class given is functional, cell-based. In outline: as §4
In series [14] the target is T1, Nitric oxide synthase 3 (Rattus norvegicus) (UniProt Q62600).
T1 sequence (whole entry): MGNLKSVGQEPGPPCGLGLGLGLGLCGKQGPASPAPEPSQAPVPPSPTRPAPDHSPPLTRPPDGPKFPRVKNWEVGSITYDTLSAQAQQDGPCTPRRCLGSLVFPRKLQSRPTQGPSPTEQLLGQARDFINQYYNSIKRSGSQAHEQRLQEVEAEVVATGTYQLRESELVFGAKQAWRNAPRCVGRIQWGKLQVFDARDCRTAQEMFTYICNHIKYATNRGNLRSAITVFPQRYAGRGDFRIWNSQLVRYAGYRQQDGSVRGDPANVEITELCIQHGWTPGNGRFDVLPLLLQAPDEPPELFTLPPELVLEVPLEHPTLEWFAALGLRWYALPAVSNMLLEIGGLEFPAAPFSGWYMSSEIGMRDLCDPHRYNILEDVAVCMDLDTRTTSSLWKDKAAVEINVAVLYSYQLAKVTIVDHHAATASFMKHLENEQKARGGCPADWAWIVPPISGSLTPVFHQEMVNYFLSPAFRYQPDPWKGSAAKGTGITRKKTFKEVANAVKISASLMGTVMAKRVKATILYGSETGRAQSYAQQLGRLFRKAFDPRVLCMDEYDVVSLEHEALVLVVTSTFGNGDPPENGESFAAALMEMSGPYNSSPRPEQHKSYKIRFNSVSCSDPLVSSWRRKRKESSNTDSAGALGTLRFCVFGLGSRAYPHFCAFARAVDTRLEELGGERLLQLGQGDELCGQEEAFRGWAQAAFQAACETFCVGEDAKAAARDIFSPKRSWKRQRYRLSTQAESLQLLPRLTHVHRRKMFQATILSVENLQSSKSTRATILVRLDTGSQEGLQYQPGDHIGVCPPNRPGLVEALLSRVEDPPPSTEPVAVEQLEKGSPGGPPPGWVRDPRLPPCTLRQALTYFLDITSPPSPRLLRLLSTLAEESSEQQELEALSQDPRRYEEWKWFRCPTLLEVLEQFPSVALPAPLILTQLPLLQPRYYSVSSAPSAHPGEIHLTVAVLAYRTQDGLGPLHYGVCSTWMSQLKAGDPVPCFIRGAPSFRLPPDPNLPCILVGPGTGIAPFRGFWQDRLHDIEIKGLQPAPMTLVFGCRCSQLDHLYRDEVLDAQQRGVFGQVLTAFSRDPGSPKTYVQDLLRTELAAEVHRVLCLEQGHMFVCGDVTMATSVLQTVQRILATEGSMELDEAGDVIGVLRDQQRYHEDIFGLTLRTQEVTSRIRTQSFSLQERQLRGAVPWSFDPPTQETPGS
As to the kind of experiment: Inhibition of eNOS in rat PMEC assessed as reduction in nitrite level at 100 uM after 48 hrs by Griess method. Summed up: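 Primary microvascular endothelial cells from rat cremaster muscle explants, grown in DMEM with 20% fetal calf serum and used at confluence after subculture. Incubated 48 h at 37 °C in 5% CO2 without LPS, with coumarin compounds or L-NAME at 100 µM. Nitrite in supernatant measured by Griess reaction at 550 nm. Mean ± s.e.m. of 4 independent assays.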

A short description of series [15]: Cytotoxicity against Wistar rat neutrophils assessed as cell viability. The conditions noted are these: read-out: Activity. The class given is cell-based, Neutrophil.
In the next series the test system is Rattus norvegicus. As to the kind of experiment: Antiinflammatory activity in LPS-induced rat subcutaneous dorsal inflamed tissue assessed as reduction of neutrophil recruitment at 50 mg/kg, ip after 4 hrs post LPS challenge by Giemsa staining. The class given is functional, organism-based. More on the design: dose 50 mg/kg. In outline:
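Rat dorsal air pouch: 10 mL sterile air injected subcutaneously, refilled with 10 mL on day 7. On day 10, 50 mg/kg in 1 mL sterile PBS was given intraperitoneally (per methods) at the same time as LPS (1.5 mg/mL) was injected into the pouch; controls got PBS. Exudate leukocytes were counted 4 h later by Neubauer chamber and dyed smears. Mean ± s.e.m., 3 animals/group.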

The subject of series [16] is Neutrophil. In words: Inhibition of LPS-induced cytoplasmic iNOS expression in Wistar rat neutrophils assessed as decrease in protein level after 18 hrs by Western blot analysis. The class given is functional, cell-based. Summed up: as §4
In series [17] the test system is Neutrophil. As to the kind of experiment: Inhibition of LPS-induced iNOS gene expression in Wistar rat neutrophils assessed as decrease in mRNA level after 18 hrs by real-time PCR analysis. The class given is functional, cell-based. In outline: as §4
The nature of series [18]: Induction of TNFalpha production in Wistar rat neutrophils at 100 uM after 18 hrs by ELISA relative to vehicle-treated control. The class given is cell-based. The conditions noted are these: neutrophil. Summed up: as §2
The nature of series [19]: Inhibition of LPS-stimulated NO production in Wistar rat neutrophils at 10 uM after 18 hrs by Griess method. To be noted: neutrophil.

Each structure is given as a SMILES string. Active and inactive are the calls of the source. The rule behind the calls is not given here.

Chain of Nitric oxide synthase, inducible (Rattus norvegicus) (Q06518 whole entry): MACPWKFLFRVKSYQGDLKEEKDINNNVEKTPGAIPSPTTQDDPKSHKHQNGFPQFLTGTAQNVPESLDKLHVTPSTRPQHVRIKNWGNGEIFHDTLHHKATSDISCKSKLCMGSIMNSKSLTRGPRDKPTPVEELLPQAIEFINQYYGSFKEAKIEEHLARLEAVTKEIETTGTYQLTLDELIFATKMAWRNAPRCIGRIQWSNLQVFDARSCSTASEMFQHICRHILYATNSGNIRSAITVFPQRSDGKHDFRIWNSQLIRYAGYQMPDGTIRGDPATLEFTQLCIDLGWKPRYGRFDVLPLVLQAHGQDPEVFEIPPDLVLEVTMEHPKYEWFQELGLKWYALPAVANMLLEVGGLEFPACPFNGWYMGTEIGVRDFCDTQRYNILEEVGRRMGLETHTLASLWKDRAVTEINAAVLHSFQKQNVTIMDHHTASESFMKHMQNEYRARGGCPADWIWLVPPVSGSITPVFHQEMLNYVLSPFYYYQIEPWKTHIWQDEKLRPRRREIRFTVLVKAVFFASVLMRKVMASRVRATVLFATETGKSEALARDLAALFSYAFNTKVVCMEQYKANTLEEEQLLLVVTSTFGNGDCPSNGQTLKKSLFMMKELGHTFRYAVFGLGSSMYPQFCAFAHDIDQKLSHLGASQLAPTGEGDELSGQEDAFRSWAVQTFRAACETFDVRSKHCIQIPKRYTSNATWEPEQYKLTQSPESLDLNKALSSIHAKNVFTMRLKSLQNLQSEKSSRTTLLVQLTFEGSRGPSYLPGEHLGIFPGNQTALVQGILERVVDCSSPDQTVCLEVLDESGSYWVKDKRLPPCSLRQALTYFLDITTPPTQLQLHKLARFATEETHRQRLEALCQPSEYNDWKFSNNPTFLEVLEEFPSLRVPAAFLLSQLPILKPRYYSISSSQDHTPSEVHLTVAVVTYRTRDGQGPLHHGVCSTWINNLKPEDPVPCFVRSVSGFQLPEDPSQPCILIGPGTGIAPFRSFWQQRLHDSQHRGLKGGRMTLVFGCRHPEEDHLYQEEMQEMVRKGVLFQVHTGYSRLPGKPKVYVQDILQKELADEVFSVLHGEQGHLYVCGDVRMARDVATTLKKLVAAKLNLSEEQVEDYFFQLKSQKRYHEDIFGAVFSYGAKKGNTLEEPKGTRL

`CCCCCCCCCCn1cc(-c2cc3ccccc3oc2=O)nn1`: the inhibition entry (with Neutrophil [1]; in the series with Neutrophil [5]; in the series with Neutrophil [6]; in series [14]) was “inactive” each time. The Activity entry in series [2] is given as “Toxic”; in [8], “Non-toxic”; in series [9] it was “Non-toxic”. The outcome in the series on Neutrophil [3] and in the series on Neutrophil [4] was inactive. For the same compound, the inhibition result (in the series with Neutrophil [7]; in series [10]; in series [11]; in the series with Neutrophil [12]; in the series with Neutrophil [13]) was “Active” in each case. Also, the viability in series [15] is above 90%.
Consider `CCCCCCCCn1cc(-c2cc3ccccc3oc2=O)nn1`, for which the inhibition entry (in the series with Neutrophil [1]; with Neutrophil [5]; in the series on Neutrophil [6]; in series [14]) was “inactive” each time. In addition, the Activity entry in series [2] is on record as “Toxic”; in series [8] it was “Non-toxic”; in series [9], “Non-toxic”. Besides, the outcome with Neutrophil [3] and with Neutrophil [4] was inactive. The inhibition result (in the series with Neutrophil [7]; in series [10]; in series [11]; with Neutrophil [12]; in the series with Neutrophil [13]) was “Active” in each case. Moreover, the viability in [15] is above 90%.
Regarding `COC(=O)[C@@H](N)CCCNC(=N)N[N+](=O)[O-]`, the inhibition entry in series [14] is “Active”.
Turning to `O=c1oc2ccccc2cc1-c1cn(-c2ccccc2)nn1`, the outcome with Rattus norvegicus was Active. In addition, the inhibition result (in the series on Neutrophil [1]; in the series with Neutrophil [5]; in the series with Neutrophil [6]; in [14]) was “inactive” each time. In addition, the result with Neutrophil [3] and with Neutrophil [4] was inactive. Also, the inhibition entry (in the series on Neutrophil [7]; in series [10]; in series [11]; in the series with Neutrophil [12]; in the series with Neutrophil [13]; in the series on Neutrophil [16]) was “Active” each time. Further, in the series with Neutrophil [17], the inhibition result was “Active”. The Activity result in [8] and in [9] was “Non-toxic” in each case. Further, in [15], the viability is above 90%.
On to `N=C(N)NN`, for which the outcome with Rattus norvegicus was Active.
Consider `CCCCCCn1cc(-c2cc3ccccc3oc2=O)nn1`, for which the inhibition result with Neutrophil [1], in the series with Neutrophil [5] and in the series on Neutrophil [6] was “inactive” in each case. The outcome with Neutrophil [3] and in the series on Neutrophil [4] was inactive. The Activity entry in series [18] is “Toxic”; in series [8] it was “Non-toxic”; in [9] it was “Non-toxic”; in [19] it was “Toxic”. The inhibition result (in [10]; in series [11]; in the series on Neutrophil [12]; in the series with Neutrophil [13]; in [14]) was “Active” in each case. In addition, the viability in series [15] is above 90%.
